Assay results gathered from unrelated publications.
Each line is one published result; the experiments were not run side by side.
gag-pol reverse transcriptase: Gag-Pol polyprotein, reverse transcriptase (gag-pol, Human immunodeficiency virus type 1 group M subtype B, UniProt P04585)
gag-pol protease: Gag-Pol polyprotein, protease (gag-pol, Human immunodeficiency virus type 1 group M subtype B, UniProt P04585)

| SMILES | target | observed | action | technique | quantity | result |
| --- | --- | --- | --- | --- | --- | --- |
| C=CCn1cc(C#N)c2cc(C#N)cnc21 | gag-pol reverse transcriptase | enzyme activity | inhibitor | FRET | IC50 | > 100000 nM |
| CC[C@H](C)[C@H]1C(OC(C)(C)C)=CC(=O)N1[C@H]1CCN(C2=CC(=O)N([C@H]3CCN(C4=CC(=O)N[C@H]4CC(C)C)C3)[C@H]2C)C1 | gag-pol protease | enzyme activity | inhibitor | fluorescence | IC50 | 111000 nM |
| COc1ccc2c(c1)OCCCCCCCCCN(C[C@@H](O)[C@H](Cc1ccccc1)NC(=O)O[C@H]1CO[C@H]3OCC[C@H]31)S2(=O)=O | gag-pol protease | enzyme activity | inhibitor | – | Ki | < 0.7 nM |
| CCCc1c2c(nc3c1c(C#N)cn3C1CCCCC1)CCC2=O | gag-pol reverse transcriptase | enzyme activity | inhibitor | FRET | IC50 | > 100000 nM |
| O=C(O)Cc1ccc(O)c(O)c1 | Gag-Pol polyprotein, integrase (gag-pol, Human immunodeficiency virus type 1 group M subtype B, UniProt P04585) | enzyme activity | inhibitor | – | IC50 | > 25000 nM |
| CC1(C)CC(=O)c2cc3c(C#N)cn(Cc4ccccc4)c3nc2C1 | gag-pol reverse transcriptase | enzyme activity | inhibitor | FRET | IC50 | > 10000 nM |
| CC(C)[C@H](NC(=O)[C@H](CCCNC(=N)N)NC(=O)[C@H](CO)NC(=O)[C@@H](N)Cc1c[nH]c2ccccc12)C(=O)NCC(=O)N[C@@H](Cc1ccc(O)cc1)C(=O)N[C@@H](Cc1c[nH]c2ccccc12)C(N)=O | gag-pol protease | binding | – | SPR | Kd | 44600 nM |
| C=CCCCOc1ccc(C[C@H](NC(=O)c2cccc(O)c2CCC=C)[C@H](O)CN(CC(C)C)S(=O)(=O)c2ccc(OC)cc2)cc1 | gag-pol protease | enzyme activity | inhibitor | – | Ki | 45 nM |
| N#Cc1cn(Cc2ccccc2)c2ncc(Br)cc12 | gag-pol reverse transcriptase | enzyme activity | inhibitor | FRET | IC50 | > 100000 nM |
| C=CCCCCOc1ccc(C[C@H](NC(=O)c2cccc(O)c2CCC=C)[C@H](O)CN(CC(C)C)S(=O)(=O)c2ccc(OC)cc2)cc1 | gag-pol protease | enzyme activity | inhibitor | – | Ki | 30 nM |
| C[C@H](Cn1cnc2c(N)ncnc21)OCP(=O)(O)O | gag-pol reverse transcriptase | enzyme activity | inhibitor | – | IC50 | 950 nM |
| C=CCCOc1ccc(C[C@H](NC(=O)c2cccc(O)c2CCC=C)[C@H](O)CN(CC(C)C)S(=O)(=O)c2ccc(OC)cc2)cc1 | gag-pol protease | enzyme activity | inhibitor | – | Ki | 7 nM |
| CC(C)CN(C[C@@H](O)[C@H](Cc1ccccc1)NC(=O)O[C@H]1CCO[C@H]2OCC[C@H]21)S(=O)(=O)c1ccc(C(=O)O)cc1 | gag-pol protease | enzyme activity | inhibitor | – | Ki | 0.0076 nM |
